Data set [1] can be described thus: Cytotoxicity in human CRL1459 cells assessed as reduction in cell viability incubated for 68 hrs by MTT assay. Type of data set: cell-based. Put shortly:
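Cells were trypsinised and seeded at 5x10^3 cells/well. Compound was added at 0, 0.1, 0.3, 1, 3, 10, 30 and 100 µM for 68 h. MTT (4 mg/mL solution) was then added for 4 h, and the formazan was dissolved in DMSO. Absorbance read at 570 nm. IC50 was derived from % survival across the eight concentrations. Mean ± SD of three independent experiments, each in triplicate.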
In general terms: Tetrazolium assays rely on reduction of a dye to a coloured formazan, in cell work by metabolically active cells.

Data set [2] can be described thus: Selectivity index, ratio of IC50 for cytotoxicity in CHO cells incubated for 68 hrs by MTT assay to IC50 for cytotoxicity in human OV2008 cells incubated for 68 hrs by MTT assay. The conditions noted are these: Chinese hamster (CHO cells), CHO cells versus OV2008 cells, read-out: Ratio IC50. The data set is classed as toxicity, cell-based.
A short description of data set [3]: Selectivity index, ratio of IC50 for cytotoxicity in human CRL1459 cells incubated for 68 hrs by MTT assay to IC50 for cytotoxicity in human A2780 cells incubated for 68 hrs by MTT assay. Type of data set: toxicity, cell-based. To be noted: CRL1459 cells versus A2780 cells, read-out: Ratio IC50.
Data set [4] is described as follows: Selectivity index, ratio of IC50 for cytotoxicity in HEK293 cells incubated for 68 hrs by MTT assay to IC50 for cytotoxicity in human A2780 cells incubated for 68 hrs by MTT assay. The data set is classed as toxicity, cell-based. The conditions noted are these: HEK293 cells versus A2780 cells, read-out: Ratio IC50.
Data set [5] relates to 2008. The data set can be described thus: Induction of morphological changes in human OV2008 cells at 1 to 4 uM incubated for 68 hrs. The data set is classed as functional, cell-based. Put shortly: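 OV2008 and A2780 cells, with CHO alongside, were exposed to 0, 1, 2 or 4 µM for 68 h. Each triplicate treatment was photographed at 20X under an inverted microscope to assess morphology.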

Data set [6] deals with 2008. Kind of data set: Inhibition of cell proliferation of human OV2008 cells at 1 to 8 uM incubated for 10 to 50 hrs. Type of data set: functional, cell-based. Put shortly:
(§1)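 OV2008 or A2780 cells were seeded at low density (1x10^3 cells/well) and given 0, 2, 4 or 8 µM. Live-cell images were taken every 2 h for up to 48 h. Confluence at each time point was quantified with a confluence mask and plotted as timeline curves. Means ± SD of three independent experiments.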

For data set [7], the system named is A2780. Kind of data set: Inhibition of cell proliferation of human A2780 cells at 1 to 8 uM incubated for 10 to 50 hrs. The data set is classed as functional, cell-based. Put shortly: as §1
In data set [8] the test system is 2008. Kind of data set: Induction of apoptosis in human OV2008 cells assessed as apoptosis cells level at 2 uM incubated for 12 hrs by Alexa Fluor 488 annexin V and mito-tracker red CMXRos dye staining based flow cytometry (reference value: 19.6%). Type of data set: functional. Put shortly: (§2)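 Cells in complete medium were treated with 0, 2 or 4 µM for 12 h, then trypsinised. They were stained with MitoTracker Red (4 µL of 10 µM working solution per 1 mL of cells) for 30 min at 37 °C under 5% CO2. Cells were then resuspended in annexin-binding buffer with Alexa Fluor 488 annexin V for 15 min. Flow cytometry emission read at 530 and 585 nm. Two independent experiments, each in triplicate.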
On the technique in general: A flow cytometer gives signals particle by particle.

In data set [9] the test system is 2008. Kind of data set: Induction of apoptosis in human OV2008 cells assessed as apoptosis cells level at 4 uM incubated for 12 hrs by Alexa Fluor 488 annexin V and mito-tracker red CMXRos dye staining based flow cytometry (reference value: 19.6%). Type of data set: functional. Put shortly:
as §2

Data set [10] relates to 2008. Kind of data set: Induction of cell cycle arrest in human OV2008 cells assessed as increase in cell accumulation at subG1 phase at 2 to 4 uM incubated for 12 hrs by propidium iodide staining based flow cytometry. The data set is classed as functional. Put shortly:
(§3)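 OV2008 cells were plated at 1x10^6 cells/well and incubated with 0, 2 or 4 µM for 12 h. Cells were trypsinised, washed and resuspended in ice-cold PBS, then stained with propidium iodide for at least 15 min. Phase distribution was measured by flow cytometry. Means ± SD of three independent experiments in triplicate.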

Data set [11] relates to 2008. The data set can be described thus: Induction of cell cycle arrest in human OV2008 cells assessed as cell accumulation at S phase at 2 uM incubated for 12 hrs by propidium iodide staining based flow cytometry (reference value: 5.2%). Type of data set: functional. Put shortly:
as §3

Data set [12] has as its system 2008. Kind of data set: Induction of cell cycle arrest in human OV2008 cells assessed as cell accumulation at subG1 phase at 4 uM incubated for 12 hrs by propidium iodide staining based flow cytometry (reference value: 11.3%). The data set is classed as functional. Put shortly:
as §3

Data set [13] relates to 2008. The data set can be described thus: Induction of cell cycle arrest in human OV2008 cells assessed as cell accumulation at G1 phase at 4 uM incubated for 12 hrs by propidium iodide staining based flow cytometry (reference value: 79.1%). The data set is classed as functional. Put shortly:
as §3

Data set [14] has as its system 2008. The data set can be described thus: Reduction in alpha-tubulin expression human OV2008 cells at 2 to 4 uM measured after overnight incubation by Western blot analysis. The data set is classed as functional, cell-based. Background: In western blotting, separated proteins are transferred to a membrane and probed.
Data set [15] is filed under the species Homo sapiens. Kind of data set: Inhibition of tubulin alpha in human OV2008 cells assessed as induction of disturbance in cellular microtubule shape and integrity by measuring loss in microtubule long spindle shape at 2 to 4 uM after overnight incubation by immunofluorescence analysis. The data set is classed as cell-based.
Data set [16] relates to 2008. The data set can be described thus: Potency index, ratio of IC50 for silybin to IC50 for test compound for cytotoxicity in human OV2008 cells assessed as reduction in cell viability incubated for 68 hrs by MTT assay. Type of data set: functional.

pIC50: −log10 of the molar value. Active and inactive are the calls of the source. The calls are words filed in the database; no cut-off is given here.

For `O=C(/C=C/c1cccc(OCc2ccccc2)c1)c1ccc(O)cc1`, the pIC50 (usually −log10 of the IC50, conventionally taken in molar units) in data set [1] was 5.07. Also, the selectivity ratio at 68 h in [2], in data set [3] and in data set [4] was 6 to 30 each time. For the same molecule, the outcome in [5] and in data set [14] was Active. Also, the inhibition result in data set [6], in data set [7] and in data set [15] was “Active” throughout. Moreover, the Activity in data set [8] is 38.1%; in data set [9] it was 42.5%; in data set [10], “Dose-dependent effect”; in data set [11], 4.4%; in data set [12], 33.9%; in data set [13], 45.3%. Moreover, the “Ratio IC50” value in [16] is reported as 30 - 200.

For the origin of these results see ChEMBL document CHEMBL4265873, “Design and discovery of silybin analogues as antiproliferative compounds using a ring disjunctive - Based, natural product lead optimization approach” (Eur J Med Chem, 2017).
